PMC4688279 (Prostaglandins & other lipid mediators, 2015)
Values joined by “and” are separate entries in the source; they are usually repeats but may differ in a detail not shown here. Equal entries are not always repeated. Where two headings read alike, the source gives them in different places.

What was measured:
[1] = cynomolgus monkeys, single oral dose 0.3 mg/kg; cited from earlier work
[2] = format: in vivo; conditions: rat
[3] = test system: mice sEH; conditions: read-out: IC50 sEH; cited from earlier work
[4] = test system: rat sEH; conditions: read-out: IC50 sEH; cited from earlier work
[5] = Chemical stability of TPPU in drinking water; format: physicochemical; conditions: 0.2% PEG400 in water, 8 days, plastic water bottles
[6] = test system: Caco-2 cells; assay: Caco-2 transwell model of in vitro intestinal absorption; format: in vitro ADME, human; conditions: after 6 hours of incubation
[7] = mice, three weeks drinking water, cited from earlier work
[8] = mice, cited from earlier work; for Cmax: read-out: Cmax in blood
[9] = test system: primary rat hepatocytes; assay: Metabolic stability in primary rat hepatocytes; format: in vitro ADME; conditions: for initially added TPPU remaining intact: after 20 hours, n=6
In short: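 Rat hepatocytes were isolated by portal-vein perfusion with oxygenated 2 mM EDTA buffer (37°C, 40 mL/min, 45 min), then purified on a 58% Percoll gradient (800 × g, 5 min). 1×10^5 cells were plated and allowed to attach for 4 h. Test compound (1 or 10 μM) was added in DMEM, 0.1% DMSO final; n=6. One medium aliquot was frozen directly. The other was deconjugated with glucuronidase (10.000 U/mL) and sulfatase (700 U/mL) in acetate buffer, pH 5.0, for 24 h.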

[10] = test system: human sEH; conditions: read-out: IC50 sEH; cited from earlier work

CCC(=O)N1CCC(NC(=O)Nc2ccc(OC(F)(F)F)cc2)CC1 [TPPU]
Cmax [1]: 700 ± 600 nM | plasma concentration lower than whole blood concentration ([2]; day 8): […] | blood concentration at steady state ([2]; drinking water 5 mg/L (0.5 mg/kg BW), after 8 days): […] | distribution into brain ([2]; drinking water, day 8): A significant portion also crosses the blood brain barrier | liver tissue level in comparison to heart tissue ([2]; group with the highest TPPU concentration, day 8): about 3.5 fold | IC50 [3]: 6 nM | IC50 [4]: […] | recovery in drinking water (chemical stability) ([5]; 0.2 mg/L): 103 ± 3.2% | recovery in drinking water (chemical stability) ([5]; 10 mg/L): 109 ± 4.9% | added amount detected on the basolateral side [6]: 66% | plasma level ([7]; 0.2 mg/kg BW daily): 610 ± 130 nM | plasma level ([7]; 0.6 mg/kg BW daily): 1800 ± 445 nM | bioavailability ([8]; oral gavage 0.1–3 mg/kg, based on AUC): 31–41% | Cmax ([8]; single dose p.o. 0.1 mg/kg): 270 nM | Cmax ([8]; single dose p.o. 0.3 mg/kg): 1700 nM | recovery of TPPU after glucuronidase/sulfatase treatment of the medium ([9]; 1 μM TPPU): 93 ± 9.3% | initially added TPPU remaining intact ([9]; 1 μM TPPU): 87 ± 3.5% | recovery of TPPU after glucuronidase/sulfatase treatment of the medium ([9]; 10 μM TPPU): 90 ± 5.9% | initially added TPPU remaining intact ([9]; 10 μM TPPU): 90 ± 1.6% and 90% | IC50 [10]: […]
